Experimental data published in ChEMBL document CHEMBL4373651, “Indole compounds with N-ethyl morpholine moieties as CB2 receptor agonists for anti-inflammatory management of pain: synthesis and biological evaluation” (Medchemcomm, 2019).

Legend:
[1] = molecular target: Cannabinoid receptor 1 (Homo sapiens, UniProt P21554); test: Agonist activity at human CB1 receptor expressed in CHO cells coexpressing Galpha16 assessed as reduction in forsklin-induced cAMP production incubated for 30 mins by cAMP Hunter assay based […] analysis; format: cell-based
Sequence of Cannabinoid receptor 1 (P21554 whole entry, the tested form may be a part): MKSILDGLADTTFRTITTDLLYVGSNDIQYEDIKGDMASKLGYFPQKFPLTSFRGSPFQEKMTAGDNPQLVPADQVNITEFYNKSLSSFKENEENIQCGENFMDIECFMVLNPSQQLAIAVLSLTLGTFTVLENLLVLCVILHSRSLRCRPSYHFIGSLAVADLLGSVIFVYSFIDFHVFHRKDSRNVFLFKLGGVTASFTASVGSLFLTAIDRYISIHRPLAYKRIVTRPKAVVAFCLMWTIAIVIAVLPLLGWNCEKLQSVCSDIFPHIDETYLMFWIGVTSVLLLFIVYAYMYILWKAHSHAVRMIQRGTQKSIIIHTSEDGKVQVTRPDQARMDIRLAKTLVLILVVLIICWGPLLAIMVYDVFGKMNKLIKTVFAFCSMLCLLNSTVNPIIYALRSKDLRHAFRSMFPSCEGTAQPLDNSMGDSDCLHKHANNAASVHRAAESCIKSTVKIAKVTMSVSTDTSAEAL
Outline: (§1)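 CHO cells expressing human CB1 or CB2 with Gα16, seeded overnight at 37 °C. Test compounds in stimulation buffer with 1 mM IBMX, 0.25% BSA and forskolin, 30 min at 37 °C. Cells lysed, cAMP read by enzyme fragment complementation chemiluminescence kit. Triplicate per dilution. Efficacy relative to CP-55940 reference run twice per plate. EC50 from means.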

[2] = molecular target: Cannabinoid receptor 2 (Homo sapiens, UniProt P34972); test: Agonist activity at human CB2 receptor expressed in CHO cells coexpressing Galpha16 assessed as reduction in forsklin-induced cAMP production incubated for 30 mins by cAMP Hunter assay based […] analysis; format: functional, cell-based; outline: as §1
Sequence of Cannabinoid receptor 2 (P34972 whole entry): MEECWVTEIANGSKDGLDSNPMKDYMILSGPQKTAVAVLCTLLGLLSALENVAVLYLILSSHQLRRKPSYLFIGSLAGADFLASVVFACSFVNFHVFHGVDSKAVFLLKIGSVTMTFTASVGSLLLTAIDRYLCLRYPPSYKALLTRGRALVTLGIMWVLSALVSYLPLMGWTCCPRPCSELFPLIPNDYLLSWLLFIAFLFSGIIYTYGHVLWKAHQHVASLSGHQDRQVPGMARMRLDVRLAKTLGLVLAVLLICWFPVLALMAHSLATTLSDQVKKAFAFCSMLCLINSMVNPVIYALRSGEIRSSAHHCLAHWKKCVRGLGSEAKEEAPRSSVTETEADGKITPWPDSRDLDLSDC

[3] = Selectivity ratio of EC50 for human CB1 receptor expressed in CHO cells coexpressing Galpha16 to EC50 for human CB2 receptor expressed in CHO cells coexpressing Galpha16
Outline: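 Ratio of EC50 values from the CB1 and CB2 cAMP assays in CHO-Gα16 cells: 30 min compound exposure at 37 °C with 1 mM IBMX and forskolin, chemiluminescent cAMP read-out, triplicates.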

SMILES	EC50 ([1]; cho)	EC50 ([2]; cho)	EC50 ([2]; read-out: EC50) [µM]	Ratio EC50 [3]	EC50 ([1]; read-out: EC50) [µM]
Cc1c(CC(=O)N2CCCCC2)c2cc(F)ccc2n1CCN1CCOCC1	Not Active	Not Active			
COc1ccc2c(c1)c(CCN1CCOCC1)c(C)n2CC(=O)N1CCCCC1	Not Active		41.9		
COc1ccc2c(c1)c(CCN1CCOCC1)c(C)n2CC(=O)N1CCCC1	Not Active		> 100		
COc1ccc2c(c1)c(CCN1CCOCC1)c(C)n2CC(=O)NCc1ccc2c(c1)OCO2	Not Active		28.1		
Cc1c(CCN2CCOCC2)c2cc(F)ccc2n1CC(=O)NCC1CC1	Not Active		4.2		
COc1ccc2c(c1)c(CCN1CCOCC1)c(C)n2CC(=O)NC1CCCCC1	Not Active		11.6		
Cc1c(CC(=O)NC2CCCC2)c2cc(Cl)ccc2n1CCN1CCOCC1	Not Active		2.7		
Cc1c(CCN2CCOCC2)c2cc(F)ccc2n1CC(=O)N1CCCC1	Not Active	Not Active			
Cc1c(CCN2CCOCC2)c2cc(F)ccc2n1CC(=O)NC1CCCCC1	Not Active	Not Active			
Cc1c(CCN2CCOCC2)c2cc(F)ccc2n1CC(=O)N1CCCCC1	Not Active	Not Active			
Cc1c(CC(=O)NCC2CC2)c2cc(F)ccc2n1CCN1CCOCC1	Not Active		3.1		
Cc1c(CCN2CCOCC2)c2cc(F)ccc2n1CC(=O)NC1CCCC1	Not Active		5.5		
Cc1c(CCN2CCOCC2)c2cc(Cl)ccc2n1CC(=O)N1CCCC1	Not Active	Not Active			
Cc1c(CC(=O)NCc2ccc3c(c2)OCO3)c2cc(F)ccc2n1CCN1CCOCC1	Not Active	Not Active			
Cc1c(CCN2CCOCC2)c2cc(Br)ccc2n1CC(=O)NC1CCCC1	Not Active		20.2		
COc1ccc2c(c1)c(CCN1CCOCC1)c(C)n2CC(=O)NC1CCCC1	Not Active		5.6		
COc1ccc2c(c1)c(CC(=O)NC1CCCCC1)c(C)n2CCN1CCOCC1	Not Active		> 100		
Cc1c(CC(=O)NC2CCCCC2)c2cc(F)ccc2n1CCN1CCOCC1	Not Active		> 100		
Cc1c(CCN2CCOCC2)c2cc(Br)ccc2n1CC(=O)NC1CC1	Not Active		8.2		
Cc1c(CCN2CCOCC2)c2cc(Cl)ccc2n1CC(=O)NC1CC1	Not Active		5.3		
Cc1c(CCN2CCOCC2)c2cc(Br)ccc2n1CC(=O)NCC1CC1	Not Active		5.4		
COc1ccc2c(c1)c(CCN1CCOCC1)c(C)n2CC(=O)NC1CC1	Not Active	Not Active			
Cc1c(CC(=O)N2CCCC2)c2cc(F)ccc2n1CCN1CCOCC1	Not Active	Not Active			
Cc1c(CCN2CCOCC2)c2cc(F)ccc2n1C(=O)N1CCCC1	Not Active	Not Active			
Cc1c(CCN2CCOCC2)c2cc(Br)ccc2n1CC(=O)N1CCCC1	Not Active	Not Active			
COc1ccc2c(c1)c(CCN1CCOCC1)c(C)n2CC(=O)NCC1CC1	Not Active		> 100		
Cc1c(CCN2CCOCC2)c2cc(F)ccc2n1CC(=O)NC1CC1	Not Active		3.9		
Cc1c(CCN2CCOCC2)c2cc(Cl)ccc2n1CC(=O)NC1CCCCC1	Not Active	Not Active			

SMILES	EC50 ([1]; cho)	EC50 ([2]; cho)	EC50 ([2]; read-out: EC50) [µM]	Ratio EC50 [3]	EC50 ([1]; read-out: EC50) [µM]
Cc1c(CC(=O)N2CCCC2)c2cc(Cl)ccc2n1CCN1CCOCC1	Not Active	Not Active			
Cc1c(CCN2CCOCC2)c2cc(Br)ccc2n1CC(=O)NCc1ccc2c(c1)OCO2	Not Active	Not Active			
COc1ccc2c(c1)c(CC(=O)NC1CC1)c(C)n2CCN1CCOCC1	Not Active	Not Active			
Cc1c(CCN2CCOCC2)c2cc(Cl)ccc2n1C(=O)N1CCCC1	Not Active	Not Active			
Cc1c(CCN2CCOCC2)c2cc(F)ccc2n1CC(=O)NCc1ccc2c(c1)OCO2	Not Active	Not Active			
Cc1c(CCN2CCOCC2)c2cc(Br)ccc2n1C(=O)c1cccc(Cl)c1Cl			0.0523	>1000	> 100
Cc1c(CCN2CCOCC2)c2cc(Cl)ccc2n1C(=O)c1cccc(Cl)c1Cl			0.117	>1000	79.8
Cc1c(CCN2CCOCC2)c2cc(Br)ccc2n1C(=O)N1CCCC1	Not Active	Not Active			
COc1ccc2c(c1)c(CC(=O)N1CCCC1)c(C)n2CCN1CCOCC1	Not Active	Not Active			
Cc1c(CC(=O)NCc2ccc3c(c2)OCO3)c2cc(Cl)ccc2n1CCN1CCOCC1	Not Active	Not Active			
COc1ccc2c(c1)c(CCN1CCOCC1)c(C)n2C(=O)N1CCCC1	Not Active		26.4		
Cc1c(CCN2CCOCC2)c2cc(Cl)ccc2n1CC(=O)N1CCCCC1	Not Active	Not Active			
Cc1c(CC(=O)NC2CCCC2)c2cc(F)ccc2n1CCN1CCOCC1	Not Active		0.476	>1000	
Cc1c(CCN2CCOCC2)c2cc(Br)ccc2n1CC(=O)N1CCCCC1	Not Active	Not Active			
Cc1c(CCN2CCOCC2)c2cc(Cl)ccc2n1CC(=O)NCc1ccc2c(c1)OCO2	Not Active	Not Active			
COc1ccc2c(c1)c(CC(=O)N1CCCCC1)c(C)n2CCN1CCOCC1	Not Active		> 100		
COc1ccc2c(c1)c(CC(=O)NCc1ccc3c(c1)OCO3)c(C)n2CCN1CCOCC1	Not Active	Not Active			
Cc1c(CCN2CCOCC2)c2cc(Br)ccc2n1CC(=O)NC1CCCCC1	Not Active	Not Active			
Cc1c(CCN2CCOCC2)c2cc(Cl)ccc2n1CC(=O)NCC1CC1	Not Active		14.3		
COc1ccc2c(c1)c(CC(=O)NCC1CC1)c(C)n2CCN1CCOCC1	Not Active	Not Active			
Cc1c(CCN2CCOCC2)c2cc(Cl)ccc2n1CC(=O)NC1CCCC1	Not Active		16.1		
Cc1c(CC(=O)NCC2CC2)c2cc(Cl)ccc2n1CCN1CCOCC1	Not Active		0.594	>1000	
COc1ccc2c(c1)c(CC(=O)NC1CCCC1)c(C)n2CCN1CCOCC1	Not Active	Not Active			
Cc1c(CC(=O)NC2CCCCC2)c2cc(Cl)ccc2n1CCN1CCOCC1	Not Active		> 100		
Cc1c(CC(=O)N2CCCCC2)c2cc(Cl)ccc2n1CCN1CCOCC1	Not Active	Not Active			
Cc1c(CC(=O)NC2CC2)c2cc(F)ccc2n1CCN1CCOCC1	Not Active		4.1		
Cc1c(CC(=O)NC2CC2)c2cc(Cl)ccc2n1CCN1CCOCC1	Not Active		1.2		
